Experimental findings from ChEMBL document CHEMBL1139141, “Structure-based design of benzylamino-acridine compounds as G-quadruplex DNA telomere targeting agents” (Bioorg Med Chem Lett, 2007) are described below.

Assay [1] concerns DU-145. In words: Growth inhibition of human DU145 cells by SRB assay. The class given is functional, cell-based. (In general: In SRB staining, fixed cells bind dye roughly in proportion to their protein.)
Assay [2] has as its system A549. In words: Growth inhibition of human A549 cells by SRB assay. It is filed as functional, cell-based.
Assay [3] deals with Telomerase reverse transcriptase (Homo sapiens, UniProt O14746). Nature of the assay: Inhibition of human telomerase by TRAP assay. Summed up:
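Modified TRAP using A2780 ovarian carcinoma cell extract (1 µg protein) in 20 mM Tris-HCl pH 8.3, 68 mM KCl, 1.5 mM MgCl2, 1 mM EGTA, 0.05% Tween 20, 125 µM dNTPs, TS primer; 10 min at 30° with or without drug, heat-inactivated, then ACX primer PCR, 33 cycles. SYBR Green-stained PAGE products quantified by fluorescence; telEC50, triplicate.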

The species entered for assay [4] is Homo sapiens. Nature of the assay: Effect on human G-quadruplex DNA stability by FRET assay. Summed up:
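Oligonucleotide F21T (21-mer d[GGG(TTAGGG)3], donor–acceptor end-labelled) annealed at 400 nM in 50 mM KCl, 10 mM cacodylic acid pH 7.4 (92° 2 min, cooled over 4 h); 200 nM final with ligand 0.10–10.00 µM. Fluorescence read at 0.5° steps, 30–100° at 1°/min, excitation 450–495, detection 515–545 nm; ΔTm from melting, triplicate.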

Assay [5] concerns MCF7. Nature of the assay: Growth inhibition of human MCF7 cells by SRB assay. The class given is functional, cell-based.

Telomerase reverse transcriptase, sequence (O14746 whole entry): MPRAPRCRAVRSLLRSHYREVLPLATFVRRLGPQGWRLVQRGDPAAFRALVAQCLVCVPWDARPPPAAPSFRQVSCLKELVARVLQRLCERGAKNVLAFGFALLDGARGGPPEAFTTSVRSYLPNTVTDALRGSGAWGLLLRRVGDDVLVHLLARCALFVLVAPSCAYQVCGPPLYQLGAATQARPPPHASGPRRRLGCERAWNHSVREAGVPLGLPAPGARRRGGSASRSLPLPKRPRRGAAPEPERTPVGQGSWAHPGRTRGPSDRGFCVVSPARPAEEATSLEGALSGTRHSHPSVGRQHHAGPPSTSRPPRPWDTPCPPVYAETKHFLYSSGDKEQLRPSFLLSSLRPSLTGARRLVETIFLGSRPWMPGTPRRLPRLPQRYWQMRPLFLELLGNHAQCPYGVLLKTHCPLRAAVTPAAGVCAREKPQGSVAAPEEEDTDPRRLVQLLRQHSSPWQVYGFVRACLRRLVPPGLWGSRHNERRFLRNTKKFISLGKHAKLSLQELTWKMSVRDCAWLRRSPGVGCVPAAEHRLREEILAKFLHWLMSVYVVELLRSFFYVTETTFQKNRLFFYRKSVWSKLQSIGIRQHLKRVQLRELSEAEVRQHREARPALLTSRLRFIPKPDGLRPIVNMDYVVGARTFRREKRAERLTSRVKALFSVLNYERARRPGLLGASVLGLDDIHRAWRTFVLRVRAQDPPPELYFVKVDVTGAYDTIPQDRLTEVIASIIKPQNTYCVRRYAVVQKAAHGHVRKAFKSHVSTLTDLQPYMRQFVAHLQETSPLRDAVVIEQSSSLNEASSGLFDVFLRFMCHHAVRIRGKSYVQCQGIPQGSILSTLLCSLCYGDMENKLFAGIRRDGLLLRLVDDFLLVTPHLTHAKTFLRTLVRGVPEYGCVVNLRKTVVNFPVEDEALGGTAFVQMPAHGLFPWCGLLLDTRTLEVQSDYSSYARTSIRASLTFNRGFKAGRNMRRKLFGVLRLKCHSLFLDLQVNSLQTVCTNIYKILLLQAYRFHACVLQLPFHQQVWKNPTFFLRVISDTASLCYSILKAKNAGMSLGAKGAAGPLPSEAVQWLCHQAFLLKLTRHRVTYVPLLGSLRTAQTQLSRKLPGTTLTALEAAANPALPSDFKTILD

A word on the IC50: it is the concentration that gives 50% inhibition. A higher IC50 goes with lower potency. Broadly, the EC50 is the concentration at which the effect is half-maximal. In general, ΔTm refers to the shift of the melting midpoint relative to a reference. `Cc1cccc(CNc2c3ccc(NC(=O)CCN4CCCC4)cc3nc3cc(NC(=O)CCN4CCCC4)ccc23)c1`: the values for the IC50 in assay [1], in assay [2] and in assay [5] were 10 µM, 1.19 µM and 3 µM, respectively. Besides, the EC50 in assay [3] was 1 µM. Moreover, the thermal shift (ΔTm) in assay [4] stood at 29.5 °C.

In the case of `Cc1cccc(CNc2c3ccc(NC(=O)CCN4CCC(C)CC4)cc3nc3cc(NC(=O)CCN4CCC(C)CC4)ccc23)c1`, the values for the IC50 in assay [1], in assay [2] and in assay [5] were 0.63 µM, 0.57 µM and 0.58 µM, respectively. For the same compound, the response in assay [3] was half-maximal at 0.39 µM (EC50). Moreover, the ΔTm in assay [4] came to 24 °C.

As to `O=C(CCN1CCCC1)Nc1ccc2c(NCc3cc(F)cc(C(F)(F)F)c3)c3ccc(NC(=O)CCN4CCCC4)cc3nc2c1`, the IC50 in assay [1] came out at 2.53 µM; in assay [2], 2 µM; in assay [5] it was 1 µM. In assay [3], this compound yielded an EC50 of 0.24 µM. In addition, in assay [4], the ΔTm is 30.5 °C.

On to `COc1cc(CNc2c3ccc(NC(=O)CCN4CCCCC4)cc3nc3cc(NC(=O)CCN4CCCCC4)ccc23)cc(OC)c1`, for which the values for the IC50 in assay [1], in assay [2] and in assay [5] were 0.47 µM, 0.37 µM and 0.2 µM, respectively. The compound also registered an EC50 in assay [3] of 0.44 µM. Besides, the ΔTm in assay [4] worked out at 30 °C.

`Cc1cccc(CNc2c3ccc(NC(=O)CCN4CCCCC4)cc3nc3cc(NC(=O)CCN4CCCCC4)ccc23)c1`: the IC50 in assay [1] was determined as 0.77 µM; in assay [2], 0.5 µM; in assay [5], 0.46 µM. In addition, the concentration giving a half-maximal response (EC50) in assay [3] worked out at 0.23 µM. For the same compound, the ΔTm in assay [4] came to 31 °C.

Regarding `O=C(CCN1CCCCC1)Nc1ccc2c(NCc3ccc(F)c(F)c3)c3ccc(NC(=O)CCN4CCCCC4)cc3nc2c1`, the IC50 amounted to 2.25 µM in assay [1], 1.2 µM in assay [2] and 0.52 µM in assay [5]. The 50% effective concentration (EC50) in assay [3] was determined as 0.88 µM. Besides, in assay [4], the ΔTm worked out at 26.5 °C.

As to `CN(C)c1ccc(Nc2c3ccc(NC(=O)CCN4CCCCC4)cc3nc3cc(NC(=O)CCN4CCCCC4)ccc23)cc1`, the half-inhibitory concentration (IC50) came to 2.57 µM in assay [1], 2 µM in assay [2] and 0.54 µM in assay [5]. The compound also registered an EC50 in assay [3] of 0.36 µM. The ΔTm in assay [4] came to 21 °C.

With `COc1cc(CNc2c3ccc(NC(=O)CCN4CCCC4)cc3nc3cc(NC(=O)CCN4CCCC4)ccc23)cc(OC)c1`, the values for the IC50 in assay [1], in assay [2] and in assay [5] were 10.4 µM, 4.57 µM and 3.72 µM, respectively. Further, the response in assay [3] was half-maximal at 0.35 µM (EC50). Moreover, the ΔTm in assay [4] stood at 32.5 °C.

On to `O=C(CCN1CCCC1)Nc1ccc2c(NCc3cc(C(F)(F)F)cc(C(F)(F)F)c3)c3ccc(NC(=O)CCN4CCCC4)cc3nc2c1`, for which the figures for the IC50 in assay [1], in assay [2] and in assay [5] were 2.61 µM, 6.3 µM and 1.07 µM, respectively. Besides, in assay [3], the midpoint of the response, the EC50, lay at 0.86 µM. Besides, the ΔTm in assay [4] turned out to be 27.5 °C.

For the compound `CN(C)c1ccc(Nc2c3ccc(NC(=O)CCN4CCCC4)cc3nc3cc(NC(=O)CCN4CCCC4)ccc23)cc1`, the figures for the half-inhibitory concentration (IC50) in assay [1], in assay [2] and in assay [5] were 2.3 µM, 2.42 µM and 2.53 µM, respectively. Besides, in assay [3], a half-maximal effect (EC50) was put at 0.12 µM. Moreover, in assay [4], the shift in melting temperature (ΔTm) was determined as 28 °C.

`O=C(CCN1CCCC1)Nc1ccc2c(NCc3ccc(F)c(F)c3)c3ccc(NC(=O)CCN4CCCC4)cc3nc2c1`: the half-maximal inhibitory concentration (IC50) in assay [1] came to 9.75 µM; in assay [2] it was 2.11 µM; in assay [5], 2.26 µM. Also, in assay [3], the EC50 was 0.03 µM. Besides, the ΔTm in assay [4] turned out to be 29.5 °C.
